As usually defined, the IC50 is the concentration that gives 50% inhibition. The inhibition is the change of the read-out against control, counted positive when it falls.

Data set [1] can be described thus: Cysteine reactivity at pH 7.4 after 15 mins by 1H NMR analysis. Format: physicochemical. To be noted: pH 7.4, 0.25 h. The procedure, abridged:
(§1)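 Compound mixed with glutathione or L-cysteine at pH 7.4 and monitored by NMR for 2 h. The first spectrum was acquired 15 min after mixing. N-ethylmaleimide served as a reactive Michael acceptor reference.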

The subject of data set [2] is Plasmodium falciparum. Nature of the data set: Antimalarial activity against blood stage of Plasmodium falciparum in presence of pantothenate by [3H]hypoxanthine incorporation assay. Format: functional, organism-based.
Data set [3] is described as follows: Selectivity index, ratio of cytotoxic concentration for HEK293 cells to IC50 for Plasmodium falciparum 3D7 infected in human erythrocytes in presence of 1 uM pantothenate. To be noted: read-out: Selectivity Index. Format: toxicity, cell-based.
For data set [4], the system named is Plasmodium falciparum. Put plainly: Antimalarial activity against Plasmodium falciparum 3D7 infected in human erythrocytes after 96 hrs in presence of 1 uM pantothenate by SYBR green fluorescence-based method. As to conditions: 3D7, 96 h. The class given is functional, organism-based. Summed up: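 Blood-stage parasites cultured 96 h in medium with 1 μM pantothenate across a range of compound concentrations; IC50 is the concentration giving 50% inhibition of proliferation. Each experiment run in triplicate, 2–7 independent experiments; mean ± range/2 (n = 2) or SEM (n = 3–7).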

The nature of data set [5]: Cysteine reactivity at pH 7.4 after 2 hrs by 1H NMR analysis. The class given is physicochemical. To be noted: pH 7.4, 2 h. Summed up: as §1
Data set [6] in a line: Cytotoxicity against human WI38 cells assessed as inhibition of cell proliferation at 100 uM after 48 hrs by CellTiter-Glo assay relative to control. Format: cell-based, WI-38. Summed up:
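WI-38 proliferation measured over 48 h with compound at 100 μM; percent inhibition reported.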
(In general: ATP-based viability assays read luminescence as a measure of living cells.)

Data set [7] can be described thus: Cytotoxicity against HEK293 cells assessed as inhibition of cell proliferation at 100 uM after 96 hrs by CellTiter-Glo assay relative to control. As to conditions: human. The class given is cell-based. Summed up:
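HEK-293 proliferation measured over 96 h with compound at 100 μM; percent inhibition reported.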

The test system of data set [8] is Plasmodium falciparum. Put plainly: Ratio of IC50 for Plasmodium falciparum 3D7 infected in human erythrocytes in presence of 100 uM pantothenate to IC50 for Plasmodium falciparum 3D7 infected in human erythrocytes in presence of 1 uM pantothenate. The class given is functional. Summed up: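 Paired 96 h proliferation assays with parasites in medium containing 100 μM versus 1 μM pantothenate. Fold-increase = IC50 at 100 μM pantothenate divided by IC50 at 1 μM. Two independent experiments in triplicate; error is range/2.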

In data set [9] the target is T1, Pantothenate kinase, putative (Plasmodium falciparum (isolate 3D7), UniProt Q8ILP4).
T1 sequence (Q8ILP4 whole entry): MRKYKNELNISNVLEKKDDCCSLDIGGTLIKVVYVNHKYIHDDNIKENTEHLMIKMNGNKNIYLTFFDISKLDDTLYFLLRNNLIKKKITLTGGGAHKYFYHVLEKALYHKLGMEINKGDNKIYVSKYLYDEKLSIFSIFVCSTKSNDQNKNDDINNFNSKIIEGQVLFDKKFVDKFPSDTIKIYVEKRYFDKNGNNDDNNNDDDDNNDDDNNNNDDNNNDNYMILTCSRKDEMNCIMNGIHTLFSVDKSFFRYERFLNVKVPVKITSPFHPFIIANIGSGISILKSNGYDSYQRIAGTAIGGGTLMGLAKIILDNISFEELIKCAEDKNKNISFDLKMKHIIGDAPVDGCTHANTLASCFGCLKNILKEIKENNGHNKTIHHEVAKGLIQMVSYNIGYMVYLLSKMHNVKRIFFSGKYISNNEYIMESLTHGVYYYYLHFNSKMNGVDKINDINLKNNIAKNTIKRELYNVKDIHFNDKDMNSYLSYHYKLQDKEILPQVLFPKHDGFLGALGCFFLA
Nature of the data set: Inhibition of pantothenate kinase in Plasmodium falciparum 3D7 trophozoites using [14C]pantothenate as substrate after 15 mins by TopCount scintillation counting method. Summed up:
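PanK activity in P. falciparum lysate with 1.8 μM [14C]pantothenate and increasing compound concentrations, 15 min incubation within the linear range. Percent inhibition from [14C]pantothenate phosphorylated versus no compound. 2–5 experiments in duplicate; mean ± range/2 or SEM.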

The target in data set [10] is T2, Pantothenate kinase, putative (Plasmodium falciparum (isolate 3D7)) (UniProt Q8ILP4).
T2 sequence (whole entry): T1 sequence (Q8ILP4 whole entry)
Nature of the data set: Inhibition of pantothenate kinase in Plasmodium falciparum 3D7 trophozoites at 100 uM using [14C]pantothenate as substrate after 15 to 60 mins by TopCount scintillation counting method relative to control. Summed up: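 [14C]Pantothenate phosphorylation by PanK in P. falciparum lysate with compound at 100 μM. Pantothenate was 1.8 μM for R-compounds and 1 μM for S-compounds. Incubation period was pre-set within the linear range; percent inhibition versus DMSO-only controls. 3–8 experiments in duplicate, SEM.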

The nature of data set [11]: Selectivity index, ratio of cytotoxic concentration for human WI38 cells to IC50 for Plasmodium falciparum 3D7 infected in human erythrocytes in presence of 1 uM pantothenate. To be noted: read-out: Selectivity Index. The class given is toxicity, cell-based.

Structures are written as SMILES.

On to `CCN1C(=O)C=CC1=O` [N-ETHYLMALEIMIDE], for which the Drug metabolism result in data set [1] is “Metabolite_Detected”.

For `CC(C)(CO)[C@@H](O)C(=O)N/C=C/C(=O)O`, the IC50 in data set [2] worked out at 39 µM; in data set [4] it was 36 µM; in data set [9] it was 14 µM. Further, the selectivity ratio in data set [3] and in data set [11] was greater than 3 throughout. Also, in data set [5], the Drug metabolism result is recorded as “Metabolite_Notdetected”. In data set [6], the inhibition at 48 h, 100 µM was -23%. For the same molecule, the inhibition at 96 h, 100 µM in [7] was -17%. In data set [8], the “Ratio IC50” value is greater than 2.8. Besides, in [10], the inhibition came to 87%.

For the origin of these results see ChEMBL document CHEMBL4138249, “Structure-activity analysis of CJ-15,801 analogues that interact with Plasmodium falciparum pantothenate kinase and inhibit parasite proliferation” (Eur J Med Chem, 2018).
